Measured values published in ChEMBL document CHEMBL1777669, “Synthesis of substituted triazolyl curcumin mimics that inhibit RANKL-induced osteoclastogenesis” (Bioorg Med Chem Lett, 2011).

The molecules below were run on RAW264.7 (assay: Antiresorptive activity in mouse RAW264.7 cells assessed as inhibition of RANKL-induced osteoclastogenesis after 4 days by TRAP assay). Conditions: not given.
Assay type: functional, cell-based
How it was run: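 RAW264.7 cells, maintained in DMEM with 10% FBS and penicillin/streptomycin at 37 °C under 5% CO₂, were seeded at 1 × 10³ cells/well in α-MEM. On day 4, cells were fixed in 10% formalin (10 min) and 95% ethanol (1 min), then dried. TRAP activity was measured with 5 mM p-nitrophenylphosphate in 50 mM citrate buffer (pH 4.6, 10 mM tartrate) for 30 min, stopped with 0.1 N NaOH, and read at 410 nm.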

Row | Structure (SMILES) | inhibition
1 | COc1ccc(/C=C/C(=O)c2cccc(-n3cc(-c4ccc(C)cc4)nn3)c2)cc1O | Dose-dependent effect
2 | COc1cc(/C=C/C(=O)c2cccc(-n3cc(-c4ccccc4C(F)(F)F)nn3)c2)ccc1O | Dose-dependent effect
3 | COc1ccc(/C=C/C(=O)c2cccc(-n3cc(-c4ccccc4)nn3)c2)cc1O | Dose-dependent effect
4 | COc1ccc(/C=C/C(=O)c2cccc(N=[N+]=[N-])c2)cc1O | Dose-dependent effect

Same assay, conditions: RAW264.7, 96 h

Row | Structure (SMILES) | IC50
5 | COc1cc(/C=C/C(=O)c2cccc(-n3cc(-c4ccccc4)nn3)c2)ccc1O | 16.8 µM
6 | COc1ccc(/C=C/C(=O)c2cccc(-n3cc(-c4ccc(Br)cc4)nn3)c2)cc1O | 6.57 µM
7 | COc1cc(/C=C/C(=O)c2cccc(-n3cc(-c4ccc(Br)cc4)nn3)c2)ccc1O | 19.1 µM
8 | COc1ccc(-c2cn(-c3cccc(C(=O)/C=C/c4ccc(O)c(OC)c4)c3)nn2)cc1 | 7.9 µM
9 | COc1cc(/C=C/C(=O)c2cccc(-n3cc(-c4ccc(C)cc4)nn3)c2)ccc1O | 15.4 µM
10 | COc1cc(/C=C/C(=O)c2cccc(-n3cc(-c4cc(F)cc(F)c4)nn3)c2)ccc1O | 22.8 µM
11 | COc1ccc(/C=C/C(=O)c2cccc(-n3cc(-c4cc(F)cc(F)c4)nn3)c2)cc1O | 7.14 µM
12 | COc1ccc(/C=C/C(=O)c2cccc(-n3cc(-c4ccc(C)cc4)nn3)c2)cc1O | 1.7 µM
13 | C=C(C)c1cn(-c2cccc(C(=O)/C=C/c3ccc(O)c(OC)c3)c2)nn1 | 9.79 µM
14 | C=C(C)c1cn(-c2cccc(C(=O)/C=C/c3ccc(OC)c(O)c3)c2)nn1 | 7.76 µM
15 | COc1ccc(/C=C/C(=O)c2cccc(-n3cc(C(C)(C)O)nn3)c2)cc1O | 17.1 µM
16 | COc1cc(/C=C/C(=O)c2cccc(-n3cc(-c4ccc(F)cc4)nn3)c2)ccc1O | 6.45 µM
17 | COc1cc(/C=C/C(=O)c2cccc(-n3cc(-c4ccccc4C(F)(F)F)nn3)c2)ccc1O | 5.07 µM
18 | COc1cc(/C=C/C(=O)c2cccc(-n3cc(-c4cccc(Cl)c4)nn3)c2)ccc1O | 14.3 µM
19 | COc1cc(/C=C/C(=O)c2cccc(-n3cc(C(C)(C)O)nn3)c2)ccc1O | 19.8 µM
20 | COc1cc(/C=C/C(=O)c2cccc(N=[N+]=[N-])c2)ccc1O | 7.11 µM
21 | COc1ccc(-c2cn(-c3cccc(C(=O)/C=C/c4ccc(OC)c(O)c4)c3)nn2)cc1 | 6.29 µM
22 | COc1ccc(/C=C/C(=O)c2cccc(-n3cc(-c4cccc(Cl)c4)nn3)c2)cc1O | 6.61 µM
23 | CCCCCc1ccc(-c2cn(-c3cccc(C(=O)/C=C/c4ccc(O)c(OC)c4)c3)nn2)cc1 | 5.78 µM
24 | COc1ccc(/C=C/C(=O)c2cccc(-n3cc(-c4ccc(F)cc4)nn3)c2)cc1O | 2.5 µM
25 | COc1ccc(/C=C/C(=O)c2cccc(-n3cc(-c4ccccc4)nn3)c2)cc1O | 1.51 µM
26 | COc1ccc(/C=C/C(=O)c2cccc(N=[N+]=[N-])c2)cc1O | 1.96 µM
27 | CCCCCc1ccc(-c2cn(-c3cccc(C(=O)/C=C/c4ccc(OC)c(O)c4)c3)nn2)cc1 | > 30 µM
28 | COc1ccc(/C=C/C(=O)c2cccc(-n3cc(-c4ccccc4C(F)(F)F)nn3)c2)cc1O | 9.12 µM
